Experimental data collected from several papers.
Compare with care: the assays were run in different laboratories.
Cell line: NCI-H23
Read-out: cell growth or viability

| Compound | assay | setting | measurement | result |
| --- | --- | --- | --- | --- |
| c1ccc2cc(Cn3cc[n+](Cc4ccc5ccccc5c4)c3)ccc2c1 | SRB |  | TGI | 10100 nM |
| COc1ccc(C(=O)/C=C/c2ccc3ccccc3c2)cc1S(N)(=O)=O | SRB | 10 µM | inhibition | 124% |
| CCc1n(Cc2ccc3ccccc3n2)cc[n+]1Cc1ccc2ccccc2c1 | SRB |  | TGI | 3230 nM |
| CC/C(=C(\c1ccccc1)c1ccc(OCCN(C)C)cc1)c1ccccc1 | ATP luminescence | 72 h | EC90 | 18300 nM |
| O=C(/C=C/c1ccc2ncn(Cc3ccccc3)c(=O)c2c1)NO | SRB | 48 h | IC50 | 1000 nM |
| COc1ccc(C(=O)/C=C/c2cccc3ccccc23)cc1S(N)(=O)=O | SRB | 48 h | GI50 | 2200 nM |
| COc1ccc(-c2ccc(-c3ccc(C(=N)N)nc3)s2)cc1 | SRB |  | GI50 | 1840 nM |
| COc1ccc(C(=O)/C=C/c2cccc(Br)c2)cc1S(N)(=O)=O | SRB | 10 µM | inhibition | 166% |
| O=C1Nc2ccccc2C1=NNc1nnc2n1N=C(c1ccccc1)CS2 | SRB | 10 µM | inhibition | 31% |
| CCCc1n(Cc2ccc3ccccc3n2)cc[n+]1Cc1ccc2ccccc2c1 | SRB |  | TGI | 10600 nM |
| COc1ccc(C(=O)/C=C/c2cccnc2)cc1S(N)(=O)=O | SRB | 10 µM | inhibition | 78% |
| CCc1n(Cc2ccc3ccccc3n2)cc[n+]1Cc1ccc2ccccc2n1 | SRB |  | GI50 | 257 nM |
| COc1ccccc1/C=C/C(=O)c1ccc(OC)c(S(N)(=O)=O)c1 | SRB | 48 h | GI50 | 2300 nM |
| O=C(/C=C/c1ccc2c(=O)n(CCO)cnc2c1)NO | SRB | 48 h | IC50 | 4200 nM |
| Cc1cc(C)n(C(=S)[S][Au][PH](CCCCCC[PH]([Au][S]C(=S)n2nc(C)cc2C)(c2ccccc2)c2ccccc2)(c2ccccc2)c2ccccc2)n1 | SRB |  | GI50 | 1540 nM |
| O=C1NC(=NCc2cccs2)S/C1=C\c1ccc2ncccc2c1 |  |  | IC50 | > 10000 nM |
| Cc1cccc(-n2ncc(Br)c(Br)c2=O)c1 | resazurin | 96 h | IC50 | 210 nM |
